Sampled rows, rich in hits. Any-hit rate of the full collection: about 1.3%.
NR2E3 ag-1 = NR2E3 (human) agonism | 320,000 tested, 0.12% active | AID 2300 | inhibition of corepressor binding, % at 4.78 µM | GST-NR2E3/biotin-RetCOR TR-FRET, 1536-well;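 active = percent inhibition above the cutoff of mean plus 3 SD of all tested compounds, set per screening campaign, cut at about 20% in these data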;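 note: 0% = DMSO wells and 100% = biotin wells as full block of FRET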
Target sequence (Q9Y5X4 whole entry, looked up): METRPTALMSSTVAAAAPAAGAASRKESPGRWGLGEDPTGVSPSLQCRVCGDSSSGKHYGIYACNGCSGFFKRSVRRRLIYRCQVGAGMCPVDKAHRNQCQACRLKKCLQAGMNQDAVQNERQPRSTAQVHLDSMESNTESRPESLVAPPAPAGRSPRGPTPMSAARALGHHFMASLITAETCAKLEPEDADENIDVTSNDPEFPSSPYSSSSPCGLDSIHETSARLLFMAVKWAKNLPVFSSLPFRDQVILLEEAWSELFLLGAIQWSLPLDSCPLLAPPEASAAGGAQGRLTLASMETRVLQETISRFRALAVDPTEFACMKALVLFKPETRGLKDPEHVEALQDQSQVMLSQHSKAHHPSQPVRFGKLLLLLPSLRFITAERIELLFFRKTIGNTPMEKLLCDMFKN
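system = GST-tagged NR2E3 plus biotinylated RetCOR corepressor | input = 1.35 nM GST-NR2E3 | also added = 7 nM biotin-RetCOR | schedule = 5 h incubation at 4 °C | measured by = TR-FRET with europium anti-GST and streptavidin-D2, 340 nm excitation | read-out = percent loss of FRET ratio relative to control wells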
PP5 inh = PP5 (human) phosphatase inhibition; purified PP5c, OMFP substrate fluorescence; inhibition, % at 6.7 µM; 320,000 tested, 0.18% active;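 active = inhibition above the campaign's mean inhibition across all tested compounds plus 3 SD, cut at about 9.5% in these data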;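 note: 0% = DMSO only and 100% = 100 µM cantharidin control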
NR2E3 ag-2 = agonists of human NR2E3 nuclear receptor. Q9Y5X4. CHO-S Gal4-NCOR/VP16-NR2E3 two-hybrid, luciferase. inhibition of corepressor binding, % at 3.98 µM. 360,000 tested, 0.35% active. AID 602229;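 active = inhibition above the mean of all tested compounds plus 3 SD, cut at about 70% in these data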;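 note: 0% = DMSO with NR2E3 transfected cells and 100% = cells lacking NR2E3 construct; higher means lower luciferase signal from less NR2E3 corepressor binding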
PP1 inh = counter-screen for PP5 inhibitors: inhibitors of human PP1-alpha. P62136. purified PP1alpha, OMFP fluorescence. inhibition, % at 6.7 µM. 320,000 tested, 0.9% active. AID 2235;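 active = inhibition above the mean inhibition of all tested compounds plus 3 SD, computed separately for each screening campaign, cut at about 15% in these data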
NR2E3 ag conf = NR2E3 agonism confirmed in two-hybrid assay; shares compounds with NR2E3 ag-2; AID 624378; inhibition, % at 3.98 µM; CHO-S mammalian two-hybrid NR2E3-NCOR, luciferase luminescence; 2,300 tested, 51% active;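 active = average inhibition above a cutoff equal to the mean inhibition of all tested compounds plus one SD, cut at about 70% in these data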;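 note: 0% = DMSO in NR2E3 cells and 100% = DMSO in cells lacking NR2E3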
GAL4-VP16 luc = GAL4-VP16 reporter inhibition in NR2E3 agonist counterscreen. shares compounds with NR2E3 ag-2. CHO-S GAL4-VP16 luciferase reporter, luminescence. inhibition, % at 3.98 µM. 2,300 tested, 29% active;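 active = mean inhibition above a cutoff equal to the average over all tested compounds plus one standard deviation, cut at about 70% in these data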;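 note: luciferase from a UAS reporter driven by GAL4-VP16 transactivation; 0% = DMSO with VP16-transfected cells and 100% = DMSO with cells lacking VP16; higher means less reporter light so more repression of VP16 activity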
Starred values were filed as active, the others as inactive; / = not tested or not shown.

SMILES	NR2E3 ag-1	PP5 inh	NR2E3 ag-2	PP1 inh	NR2E3 ag conf	GAL4-VP16 luc
CC[C@H](C)C(=O)O[C@H]1C[C@@H](C)C=C2C=C[C@H](C)[C@H](CC[C@@H]3C[C@@H](O)CC(=O)O3)[C@H]21	2.3	1.9	23.5	-2.3	47.8	18.9
CN(C)C(CNC(=O)c1cc(S(=O)(=O)N(C)Cc2ccccc2)ccc1Cl)c1ccco1 (centres undefined)	-1.4	-0.6	38.2	-1.7	/	/
O=C(Cc1ccc(S(=O)(=O)N2CCOCC2)s1)Nc1cc(C(F)(F)F)ccc1N1CCCC1	-3.2	1.8	-31.9	0.2	/	/
Cc1ccc2nc(Cl)c(C3CC(c4cccs4)=NN3C(=O)CCC(=O)O)cc2c1 (centres undefined)	5.7	2.2	-31.8	-3.4	/	/
Oc1ccccc1N=Nc1nc(-c2ccccc2)c(-c2ccccc2)[nH]1	3.7	7.4	81.5*	17.4*	68.2	42.6
Cc1ccc(S(=O)(=O)Nc2cccc3cccnc23)c([N+](=O)[O-])c1	1.1	2.5	75.5*	6.0	54.6	22.4
COc1cnc(-c2ccccn2)nc1N(C)C	0.8	2.3	62.5	3.9	52.4	-13.3
Cc1nc2ccccc2c(N)c1C(=O)/C=C/c1ccccc1	0.2	3.4	51.1	4.6	-3.0	16.9
OC1(c2ccc(OC(F)F)cc2)CSC(=Nc2cccnc2)N1C1CC1 (centres undefined)	1.2	5.4	69.0	2.5	70.0	60.1
Clc1cccc(N2CCN(CCCN3CCN(c4ccccc4)CC3)CC2)c1	/	/	-2.7	/	/	/
COc1cccc(COc2ccccc2C2Nc3ccc(Br)cc3C(=O)N2NC(=O)c2ccncc2)c1 (centres undefined)	2.8	4.3	48.0	1.7	64.8	30.2
CC1CC2C3CCC4=CC(=O)C=CC4(C)[C@@]3(Cl)C(O)CC2(C)C1(O)C(=O)CO (some centres undefined)	2.9	1.6	-5.6	3.0	/	/
COc1ccc(CNC(=O)c2cccc3c(-c4ccc(F)c(F)c4)coc23)cc1OC	/	/	60.7	/	79.5*	47.6
O=C(Nc1ccc(-n2nncc2-c2ccco2)cc1)c1cccc(F)c1	-5.4	0.4	-4.5	1.2	/	/
c1ccc(Nc2ncnc3sc4c(c23)CCC4)cc1	2.3	3.9	10.3	1.0	/	/
O=C(Nc1cccc2ccccc12)c1csc([C@@H]2C[C@H](O)[C@@H](CO)O2)n1	/	/	-1.1	/	/	/
Cc1nc2ccc(NS(=O)(=O)c3ccc(Br)cc3)cc2s1	1.1	0.7	84.9*	-0.3	96.9*	76.1*
C/C(=N\NC(=S)NCCc1ccccc1)c1ccc(C)cc1	1.7	-1.0	70.0	-1.2	0.6	-5.5
CC(C)C[C@H]1CNC(=S)N1C[C@H]1CCCN1C[C@H](Cc1ccc(O)cc1)N1C[C@H](Cc2ccccc2)N(CC2CCCCCC2)C1=S	/	/	0.7	/	/	/
CN(CC(=O)Nc1cccc(F)c1)C(=O)CCN1C(=O)C2CC=CCC2C1=O (centres undefined)	-0.9	0.1	95.5*	0.4	3.7	-10.9
Cc1ccc(S(=O)(=O)Nc2ccc3nc(C)sc3c2)cc1	1.9	-1.6	71.9*	-0.7	88.5*	75.8*

Screens (PubChem BioAssay)
